Measured values pooled from the literature.
Values after ≈ are worked out from the molar mass of the structure shown.

Cc1cc(/C=C/C#N)cc(C)c1Nc1ccnc(Nc2ccc(C#N)cc2)n1 — EC50 (Human immunodeficiency virus 1; viral replication, inhibitor; TZM-bl, IIIB; 48 h): 0.89 nM
Cc1ccc(-c2nn(-c3ccccc3)cc2C=Nc2c(N)nc(S)nc2O)cc1 — CC50 (CCRF-CEM; cell growth or viability; 48 h): < 20 µM
CC(C)(C#Cc1ccc(-c2ccc(Cl)c3c(NS(C)(=O)=O)nn(CC(F)(F)F)c23)c([C@H](CC2CCCCC2)NC(=O)Cn2nc(C(F)(F)F)c3c2C(F)(F)[C@H]2C[C@@H]32)n1)S(C)(=O)=O — EC50 (Human immunodeficiency virus 1; viral replication, inhibitor): 0.7 nM
O=C(N[C@@H](CSCc1ccccc1)C(=O)NO)c1ccccc1 — IC50 (HCC4006; cell growth or viability, MTT; 48 h): 68.2 µM
CC(=O)ON=C1C=CC(=C(C#N)c2ccccc2)C=C1 — IC50 (HDF-1; cell growth or viability, MTT; 48 h): 24.9 µg/mL
O=[N+]([O-])c1cn2c(n1)OC[C@@H](OCc1ccc(OC(F)(F)F)cc1)C2 — MIC90 (Mycobacterium marinum; microbial growth): 50 µM (≈ 18 µg/mL)
CCOC(=O)c1c(NCCCN)c2c([nH]c1=O)CCC2 — EC50 (Human immunodeficiency virus 1; viral replication, inhibitor; IIIB; 72 h): > 100000 nM
O=c1[nH]ncc(NN=Cc2cn(-c3ccccc3)nc2-c2ccccc2)c1Cl — CC50 (CCRF-CEM; cell growth or viability; 48 h): 4.78 µM
CCOC(=O)c1c(N(CC)CC)c2c([nH]c1=O)CCC2 — EC50 (Human immunodeficiency virus 1; viral replication, inhibitor; IIIB; 72 h): 79300 nM
CC(C)(C#Cc1ccc(-c2ccc(Cl)c3c(NS(C)(=O)=O)nn(CC(F)(F)F)c23)c([C@H](CC2CC2)NC(=O)Cn2nc(C(F)(F)F)c3c2C(F)(F)[C@@H]2C[C@H]32)n1)S(C)(=O)=O — EC50 (Human immunodeficiency virus 1; viral replication, inhibitor): 0.9 nM
CCOC(=O)c1c(NCCC(C)C)c2c([nH]c1=O)CCC2 — EC50 (Human immunodeficiency virus 1; viral replication, inhibitor; IIIB; 72 h): 9090 nM
CC(C)(C#Cc1ccc(-c2ccc(Cl)c3c(NS(C)(=O)=O)nn(CC(F)(F)F)c23)c([C@H](CC2CCCC2)NC(=O)Cn2nc(C(F)(F)F)c3c2C(F)(F)[C@@H]2C[C@H]32)n1)S(C)(=O)=O — EC50 (Human immunodeficiency virus 1; viral replication, inhibitor): 0.073 nM
C=CCNc1c2c([nH]c(=O)c1C(=O)OCC)CCC2 — EC50 (Human immunodeficiency virus 1; viral replication, inhibitor; IIIB; 72 h): > 100000 nM
Cc1nc(Nc2ncc(C(=O)Nc3c(C)cccc3Cl)s2)cc(N2CC[C@H](O)C2)n1 — IC50 (CCRF-CEM; cell growth or viability, ATP luminescence; 72 h): > 10 µM
